# In ChEMBL document CHEMBL4376878, “Potent Thiophene Antagonists of Human Complement C3a Receptor with Anti-Inflammatory Activity” (J Med Chem, 2020):
# Active and inactive are the calls of the source. The rule behind the calls is not given here.
# Columns and labels:
# [1] = AUC (0 to 8 hrs) in Wistar rat at 1 mg/kg, iv by LC-MS/MS analysis; assay type: ADME, organism-based; set-up: time < 8 hr, dose 1 mg/kg, route intravenous; details: in vivo
# Procedure, shortened: (§1)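 Male Wistar rats with jugular vein catheter, fasted overnight; dosed p.o. by gavage in olive oil or i.v. via catheter in 50% DMSO. Blood drawn from conscious unrestrained rats 5 min before dosing, then 5, 15, 30 min and 1–8 h after. Volume replaced with heparinized saline. Rats fed after 4 h sample. n = 3 per route.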
# [2] = molecular target: T1, C3a anaphylatoxin chemotactic receptor (Homo sapiens) (UniProt Q16581); assay: (§2) Antagonist activity at C3a receptor in human MDM cells assessed as inhibition of C3a-induced intracellular calcium release preincubated for 30 mins followed by C3a addition and measured at 1 sec interval for => 200 secs by Fluo-3 AM dye-based FLIPR assay; assay type: functional, cell-based
# T1 sequence (whole entry): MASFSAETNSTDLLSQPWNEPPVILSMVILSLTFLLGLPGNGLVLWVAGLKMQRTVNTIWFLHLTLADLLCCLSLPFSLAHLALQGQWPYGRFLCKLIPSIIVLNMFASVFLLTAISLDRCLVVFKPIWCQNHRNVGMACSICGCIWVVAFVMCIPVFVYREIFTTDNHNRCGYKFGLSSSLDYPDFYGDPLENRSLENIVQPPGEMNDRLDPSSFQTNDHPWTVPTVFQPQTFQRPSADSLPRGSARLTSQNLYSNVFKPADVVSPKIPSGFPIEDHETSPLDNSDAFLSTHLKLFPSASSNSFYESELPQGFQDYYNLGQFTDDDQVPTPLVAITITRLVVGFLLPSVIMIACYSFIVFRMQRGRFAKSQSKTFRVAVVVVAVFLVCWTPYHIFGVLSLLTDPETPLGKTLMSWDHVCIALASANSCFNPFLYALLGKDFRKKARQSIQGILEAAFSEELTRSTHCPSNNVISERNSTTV
# Procedure, shortened: (§3)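 Macrophages were derived from CD14⁺ monocytes (M-CSF, 7 days) and dye-loaded with 4 μM Fluo-3 AM for 1 h at 37 °C in HBSS/probenecid/HEPES, pH 7.4. Antagonist was preincubated for 30 min at 37 °C before addition of synthetic full-length human C3a (100 nM). FLIPR fluorescence was read at ex 495/em 520 nm. Percent response was plotted against log concentration; n ≥ 3.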
# [3] = molecular target: T2, C3a anaphylatoxin chemotactic receptor (Homo sapiens, UniProt Q16581); assay: as §2; assay type: functional, cell-based; details: read-out: IC50; procedure, shortened: as §3
# T2 sequence (Q16581 whole entry): T1 sequence (whole entry)
# Rattus norvegicus [4] = assay: Antiinflammatory activity in Wistar rat model of BR103-induced paw edema assessed as reduction in number of ED1-positive macrophages at 10 mg/kg, po administered via gavage pretreated for 2 hrs followed by BR103 challenge and measured after 30 mins by immunohistochemical analysis; assay type: functional, organism-based
# Procedure, shortened: (§4)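 Male Wistar rats 7–8 weeks old, given 10 mg/kg p.o. in olive oil 2 h before i.pl. BR103 (350 μg/paw). Sham/control received olive oil. Left paw plantar tissue taken 30 min after agonist and fixed in formalin. Frozen 5 μm sections stained with alcian blue/safranin O, or immunostained for tryptase, histamine or ED1. Positive cells quantified; n = 5 per group, one-way ANOVA.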
# [5] = molecular target: T2, C3a anaphylatoxin chemotactic receptor; assay: Agonist activity at C3a receptor in human MDM cells assessed as induction of intracellular calcium release measured at 1 sec interval for => 200 secs by Fluo-3 AM dye-based FLIPR assay; assay type: cell-based
# Procedure, shortened: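 HMDMs were differentiated from CD14⁺ monocytes with M-CSF (100 ng/mL) for 7 days and seeded overnight at 5 × 10⁴ cells/well. Cells were loaded with 4 μM Fluo-3 AM for 1 h at 37 °C, then placed in HBSS with 2.5 mM probenecid and 20 mM HEPES, pH 7.4. Agonist was added on FLIPR and read at ex 495/em 520 nm. EC50 is relative to the maximum from 1 μM C3a; n ≥ 3.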
# Rattus norvegicus [6] = assay: Antiinflammatory activity in Wistar rat model of BR103-induced paw edema assessed as reduction in hind paw swelling at 10 mg/kg, po administered via gavage pretreated for 2 hrs followed by BR103 challenge and measured after 30 mins by digital caliper method relative to control; assay type: functional; set-up: scale not given: the % may be the effect or the level left
# Procedure, shortened: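 Male Wistar rats were given antagonist at 10 mg/kg by oral gavage in olive oil 2 h before intraplantar BR103 (350 μg in 100 μL of 5% DMSO). Sham paws received vehicle; sham and control rats received olive oil only. Paw thickness and width were measured with digital calipers at 0, 0.5, 1 and 2 h after agonist; n = 3 per group.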
# Rattus norvegicus [7] = assay: (§5) Antiinflammatory activity in Wistar rat model of BR103-induced paw edema assessed as reduction in histamine release at 10 mg/kg, po administered via gavage pretreated for 2 hrs followed by BR103 challenge and measured after 30 mins by immunohistochemical analysis; assay type: functional, organism-based; procedure, shortened: as §4
# Rattus norvegicus [8] = assay: Antiinflammatory activity in Wistar rat model of BR103-induced paw edema assessed as reduction in Il6 gene expression at 10 mg/kg, po administered via gavage pretreated for 2 hrs followed by BR103 challenge and measured after 30 mins by SYBR green dye based RT-PCR analysis; assay type: functional, organism-based
# Procedure, shortened: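 Rats given 10 mg/kg p.o. in olive oil 2 h before i.pl. BR103 (350 μg/paw). Paws collected 0.5 h after agonist and homogenized in TRIsure for RNA. qPCR run in duplicate, normalized to Hprt, with fold change relative to sham. n = 3–5 male Wistar rats per group.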
# Rattus norvegicus [9] = assay: as §5, with “inhibition of activation/degranulation of mast cells” for “reduction in histamine release”, “tryptase staining-based microscopic” for “immunohistochemical”; assay type: functional, organism-based; procedure, shortened: as §4
# [10] = molecular target: T1, C3a anaphylatoxin chemotactic receptor (Homo sapiens); assay: Potency index, ratio of SB290157 IC50 to test compound IC50 for antagonist activity at C3a receptor in human LAD2 cells assessed as inhibition of C3a-induced beta-hexosaminidase release; assay type: cell-based
# [11] = Tmax in Wistar rat at 10 mg/kg, po by LC-MS/MS analysis; assay type: ADME, organism-based; details: in vivo; procedure, shortened: as §1
# [12] = molecular target: T3, C5a anaphylatoxin chemotactic receptor 1 (Homo sapiens) (UniProt P21730); assay: Antagonist activity at C5a receptor in human MDM cells assessed as inhibition of C5a-induced intracellular calcium release preincubated for 30 mins followed by C5a addition and measured at 1 sec interval for => 200 secs by Fluo-3 AM dye-based FLIPR assay; assay type: functional, cell-based
# T3 sequence (whole entry): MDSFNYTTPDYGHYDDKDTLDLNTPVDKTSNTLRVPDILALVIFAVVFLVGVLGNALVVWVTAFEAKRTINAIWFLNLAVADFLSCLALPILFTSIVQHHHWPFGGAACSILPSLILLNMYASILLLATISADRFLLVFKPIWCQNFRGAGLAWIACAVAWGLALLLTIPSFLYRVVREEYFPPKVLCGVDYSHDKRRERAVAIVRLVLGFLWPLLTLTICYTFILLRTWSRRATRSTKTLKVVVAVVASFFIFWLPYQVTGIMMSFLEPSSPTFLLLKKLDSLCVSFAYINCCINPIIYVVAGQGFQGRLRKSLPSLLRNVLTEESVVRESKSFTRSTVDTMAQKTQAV
# Procedure, shortened: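 HMDMs from CD14+ monocytes after 7 days in M-CSF; 5 × 10⁴ cells/well seeded overnight. Cells loaded 1 h at 37 °C with 4 μM Fluo-3 AM, then washed into HBSS with 2.5 mM probenecid and 20 mM HEPES, pH 7.4. Antagonist preincubated 30 min at 37 °C before C5a. Fluorescence (ex 495/em 520 nm) read every 1 s for ≥200 s.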
smiles,measurement,setting,value
Cc1cc(C(c2ccc(Cl)cc2)c2ccc(Cl)cc2)sc1C(=O)N[C@@H](CCCNC(=N)N)C(=O)O,AUC(0-t) at 8 h,[1],3800 ng·h/mL
same,inhibition,[2],Dose-dependent effect
same,IC50,[3],0.01 µM
same,Activity,Rattus norvegicus [4],Active
same,EC50,[5]; read-out: EC50,> 100 µM
same,EC50,[5]; read-out: pEC50 (converted),> 100 µM
same,Activity,Rattus norvegicus [6],65%
same,Activity,Rattus norvegicus [7],Active
same,Activity,Rattus norvegicus [8],Active
same,Activity,Rattus norvegicus [9],Active
same,Ratio IC50,[10],100
same,Tmax,[11],5 h
same,inhibition,[12],inactive
